Published values from different studies.
Lines come from different studies, so protocols differ. pIC50: −log10 of the molar value.
CYP2C9: Cytochrome P450 2C9 (CYP2C9, Homo sapiens, UniProt P11712)

Cc1ccc(-c2nnc(N[C@@H](Cc3ccc(C#N)cc3)C(=O)N3CCc4ccccc43)o2)cc1  half-life (metabolic stability; rat, liver microsomes; 10 µM, pH 7.4): 14 min
CC(=O)O[C@@H]1[C@@H](O)[C@H](O[C@H]2CC[C@]34C[C@]35CC[C@]3(C)[C@@H]([C@@]6(C)CC[C@@H](C(C)(C)O)O6)[C@@H](O)C[C@@]3(C)[C@@H]5C[C@H](O[C@@H]3O[C@H](CO)[C@@H](O)[C@H](O)[C@H]3O)[C@H]4C2(C)C)OC[C@H]1O  pIC50 (CYP2C9; enzyme activity, inhibitor; human, liver microsomes): < 3.70
OCc1ccc(-c2nn(Cc3ccccn3)c3ccccc23)o1  half-life (metabolic stability; rat, liver microsomes; 1 µM, pH 7.4): 11 min
CN(C)C(=O)c1cc2cnc(Nc3ccc(-c4ccc5c(=O)cc(N6CCOCC6)oc5c4)cc3)nc2n1C1CCCC1.Cl  AUC(0-inf) (BALB/c mouse, plasma; oral, 20 mg/kg): 7810 ng·h/mL
COc1ccc(-c2coc3cc(O[C@@H]4O[C@H](CO)[C@@H](O)[C@H](O)[C@H]4O)ccc3c2=O)cc1O  pIC50 (CYP2C9; enzyme activity, inhibitor; human, liver microsomes): < 3.70
CSc1ccccc1C(=O)NCCn1cc(C(=O)NCc2cccc(C)n2)c(=O)c2cc3c(cc21)OC(F)(F)O3  pIC50 (CYP2C9; enzyme activity, inhibitor; human, liver microsomes; 20 min, without NADPH, with preincubation): < 4.00
OCc1ccc(-c2nn(Cc3ccccc3)c3ccccc23)o1  half-life (metabolic stability; rat, liver microsomes): 5 min
N#Cc1ccc(C[C@H](NC(=O)c2cc3cc(F)ccc3[nH]2)C(=O)N2CCc3ccccc32)cc1  half-life (metabolic stability; rat, liver microsomes; 10 µM, pH 7.4): 76 min
CSc1ccccc1C(=O)NCCn1cc(C(=O)NCc2cccc(C)n2)c(=O)c2cc3c(cc21)OCO3  pIC50 (CYP2C9; enzyme activity, inhibitor; human, liver microsomes; 20 min, without NADPH, with preincubation): < 4.00
